Test results as given in ChEMBL document CHEMBL1121421, “2,4-Diamino-5-benzylpyrimidines and analogues as antibacterial agents. 2. C-Alkylation of pyrimidines with Mannich bases and application to the synthesis of trimethoprim and analogues” (J Med Chem, 1980).
≈ marks a conversion by molar mass, not a printed value.

Assays:
Staphylococcus aureus = assay: Antibacterial activity against Staphylococcus aureus CN491.; type: functional
Salmonella = assay: Antibacterial activity against typhi CN512.; type: functional, salmonella typhosa
Streptococcus pyogenes = assay: Antibacterial activity against Streptococcus pyogenes CN10; type: functional
Escherichia coli = assay: Antibacterial activity against Escherichia coli CN314.; type: functional
Proteus vulgaris = assay: Antibacterial activity against Proteus vulgaris CN 329.; type: functional
Serratia marcescens = assay: Antibacterial activity against of against Serr. marcescens CN 398.; type: functional
Klebsiella pneumoniae = assay: Antibacterial activity against Klebsiella pneumoniae CN 3632.; type: functional
Shigella dysenteriae = assay: Antibacterial activity against of against Shig dysentariae CN 1523.; type: functional
[1] = target: T1, Dihydrofolate reductase (Rattus norvegicus) (UniProt Q920D2); assay: (§1) Inhibitory activity against Dihydrofolate reductase enzyme purified from rat liver.; design: scale not given: the % may be the effect or the level left
T1 sequence (whole entry): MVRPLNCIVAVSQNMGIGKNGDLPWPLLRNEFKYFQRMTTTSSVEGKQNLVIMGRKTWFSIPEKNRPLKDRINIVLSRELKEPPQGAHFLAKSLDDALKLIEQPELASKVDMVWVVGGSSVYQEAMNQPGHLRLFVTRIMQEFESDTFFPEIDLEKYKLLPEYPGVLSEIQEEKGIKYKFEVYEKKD
In short: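 Partially purified rat liver dihydrofolate reductase in phosphate buffer. Compound was preincubated with enzyme and buffer for 5 min at 37 °C. NADPH was then added, followed by FH₂ to start the reaction. IC₅₀ (50% drop in reaction rate) was taken from titrations over three to six compound concentrations. Otherwise the value is the percent inhibition at the highest concentration tested.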

[2] = target: Bifunctional dihydrofolate reductase-thymidylate synthase (Plasmodium berghei str. ANKA, UniProt Q27713); assay: Inhibitory activity against Dihydrofolate reductase enzyme purified from Plasmodium berghei.; conditions: read-out: I50
Dihydrofolate reductase = target: T2, Dihydrofolate reductase (Rattus norvegicus, UniProt Q920D2); assay: as §1; conditions: read-out: I50
T2 sequence (Q920D2 whole entry): T1 sequence (whole entry)

Chain of Bifunctional dihydrofolate reductase-thymidylate synthase (Q27713 whole entry): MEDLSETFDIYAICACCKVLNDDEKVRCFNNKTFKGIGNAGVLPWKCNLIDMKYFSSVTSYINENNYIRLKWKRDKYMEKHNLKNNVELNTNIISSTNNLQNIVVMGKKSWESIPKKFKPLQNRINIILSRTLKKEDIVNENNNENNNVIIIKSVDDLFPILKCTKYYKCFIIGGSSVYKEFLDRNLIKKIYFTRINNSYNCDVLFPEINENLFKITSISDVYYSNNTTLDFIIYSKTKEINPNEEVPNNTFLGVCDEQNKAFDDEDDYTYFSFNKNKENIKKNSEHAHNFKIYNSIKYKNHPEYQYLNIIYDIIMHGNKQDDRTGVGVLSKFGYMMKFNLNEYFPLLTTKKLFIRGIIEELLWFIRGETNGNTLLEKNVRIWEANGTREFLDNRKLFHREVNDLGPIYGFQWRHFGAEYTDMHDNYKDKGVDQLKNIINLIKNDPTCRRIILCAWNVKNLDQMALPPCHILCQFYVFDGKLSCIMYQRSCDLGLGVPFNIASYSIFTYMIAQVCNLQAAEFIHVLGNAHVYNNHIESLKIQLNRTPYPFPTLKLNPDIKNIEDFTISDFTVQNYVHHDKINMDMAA

| Structure (SMILES) | MIC (Staphylococcus aureus) | MIC (Salmonella) | MIC (Streptococcus pyogenes) | MIC (Escherichia coli) | MIC (Proteus vulgaris) | MIC (Serratia marcescens) | MIC (Klebsiella pneumoniae) | MIC (Shigella dysenteriae) | Activity [1] | IC50 [2] | IC50 (Dihydrofolate reductase) |
| --- | --- | --- | --- | --- | --- | --- | --- | --- | --- | --- | --- |
| COc1cc(Cc2cnc(N)nc2N)cc(OC)c1OC [TRIMETHOPRIM] | 1 µg/mL (≈ 3.44 µM) | 0.3 µg/mL (≈ 1.03 µM) | 0.3 µg/mL (≈ 1.03 µM) | 0.3 µg/mL (≈ 1.03 µM) | 1 µg/mL (≈ 3.44 µM) | 3 µg/mL (≈ 10.3 µM) | 0.3 µg/mL (≈ 1.03 µM) | 0.1 µg/mL (≈ 0.344 µM) |  |  |  |
| COc1cc(Cc2c[n+](C)c(N)nc2N)cc(OC)c1OC.[I-] | 50 µg/mL | 25 µg/mL | 50 µg/mL | 50 µg/mL | > 100 µg/mL |  | > 100 µg/mL | 25 µg/mL | 41% |  |  |
| COc1cc(Cc2c(C)nc(N)nc2N)cc(OC)c1OC | 30 µg/mL (≈ 98.6 µM) | 30 µg/mL (≈ 98.6 µM) | 30 µg/mL (≈ 98.6 µM) | 30 µg/mL (≈ 98.6 µM) | > 100 µg/mL | > 100 µg/mL | > 100 µg/mL | 30 µg/mL (≈ 98.6 µM) |  |  |  |
| COc1cc(Cc2c(N)nc(N)nc2O)cc(OC)c1O | > 100 µg/mL | > 100 µg/mL | > 100 µg/mL | > 100 µg/mL | > 100 µg/mL | > 100 µg/mL | > 100 µg/mL | > 100 µg/mL |  |  |  |
| COc1cc(Cc2cnc(N)nc2N)cc(OC)c1O [4-HYDROXYTRIMETHOPRIM] | 0.5 µg/mL (≈ 1.81 µM) | 0.03 µg/mL (≈ 0.109 µM) | 0.5 µg/mL (≈ 1.81 µM) | 0.125 µg/mL (≈ 0.452 µM) | 2 µg/mL (≈ 7.24 µM) |  |  |  |  | 0.3 µM | 92 µM |
